≈ marks a conversion by molar mass, not a printed value. Calls of active or inactive are those of the source. The rule behind the calls is not given here. Non-standard residues stand in square brackets, D forms with d. Residues, ends and D or L forms follow the SMILES beside them. *: point of attachment. Octanoyl(2R-Me,7,8-dehydro) = C=CCCCC[C@@H](C)C(=O)*; Oct7ynoyl(2R-Me) = C#CCCCC[C@@H](C)C(=O)*; NMeY = CN[C@@H](Cc1ccc(O)cc1)C(=O)O; NMeF = CN[C@@H](Cc1ccccc1)C(=O)O; X1 = CC(=O)CCCC[C@@H](C)C(=O)*; Oct(7)enoyl = C=CCCCCCC(=O)*; Oct(7)ynoyl = C#CCCCCCC(=O)*; NMeV = CN[C@H](C(=O)O)C(C)C; X5 = C#CCCCCC(C)CC(C)C(=O)*; Hept6ynoyl = C#CCCCCC(=O)*; X3 = CCCCCC[C@@H](C)C(=O)*; X6 = C#CCCCC[C@H](C)C(=O)*; NMeA = CN[C@@H](C)C(=O)O; X4 = C=CCCCCC(=O)*; X2 = C=CCCCC(=O)*
Experiments:
Leishmania donovani [1] = test: Antileishmanial activity against Leishmania donovani by DNA fluorescence assay; assay type: functional, organism-based
Vero = test: Cytotoxicity against african green monkey Vero cells by MTT assay; assay type: cell-based; conditions: Chlorocebus sabaeus
Summary of the method: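 Green monkey Vero kidney cells; cell proliferation read by MTT.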

[2] = Selectivity index, ratio of IC50 for african green monkey Vero cells to IC50 for Leishmania donovani; assay type: toxicity, cell-based; conditions: read-out: Ratio IC50
Leishmania donovani [3] = test: Antileishmanial activity against Leishmania donovani at 10 ug/mL by DNA fluorescence assay; assay type: functional, organism-based
Summary of the method: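 Leishmania donovani; parasite growth read by parasite DNA fluorescence, with amphotericin B as positive control.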

Trypanosoma cruzi [4] = test: Antitrypanosomal activity against Trypanosoma cruzi Tulahuen infected in mouse 3T3 cells assessed as beta-galactosidase activity at 13.5 uM after 7 days by chagas bioassay; assay type: functional, organism-based; conditions: NIH3T3
Plasmodium falciparum = test: Antimalarial activity against chloroquine-resistant Plasmodium falciparum W2 at 13.5 uM after 48 hrs by fluorometric method; assay type: functional, organism-based
Trypanosoma cruzi [5] = test: Antitrypanosomal activity against Trypanosoma cruzi Tulahuen infected in mouse 3T3 cells assessed as beta-galactosidase activity after 7 days by chagas bioassay; conditions: NIH3T3, 168 h
Leishmania donovani [6] = test: Antileishmanial activity against Leishmania donovani at 13.4 uM by DNA fluorescence assay; assay type: functional, organism-based

## C#CCCCCC(=O)N(C)[C@H](C(=O)N(C)[C@H](C(=O)N(C)[C@H](C(=O)N(C)[C@@H](C)C(=O)N(C)[C@@H](Cc1ccccc1)C(=O)N(C)C)C(C)C)C(C)C)C(C)C (Hept6ynoyl-[NMeV][NMeV][NMeV][NMeA][NMeF]-NMe2)
Leishmania donovani [1]
  IC50: 3.1 µM
Vero
  IC50: 156 µM
[2]
  selectivity ratio: 50.2

## C#CCCCCC(=O)N(C)[C@H](C(=O)N(C)[C@H](C(=O)N(C)[C@H](C(=O)N(C)[C@@H](C)C(=O)N(C)[C@@H](Cc1ccccc1)C(=O)O)C(C)C)C(C)C)C(C)C (Hept6ynoyl-[NMeV][NMeV][NMeV][NMeA][NMeF]-OH)
Leishmania donovani [1]
  IC50: 5.6 µM
Vero
  IC50: 281 µM
[2]
  selectivity ratio: 50.2

## C#CCCCCC(=O)N(C)[C@H](C(=O)N(C)[C@H](C(=O)N(C)[C@H](C(=O)N(C)[C@@H](C)C(=O)N(C)[C@@H](Cc1ccccc1)C(=O)OC)C(C)C)C(C)C)C(C)C (Hept6ynoyl-[NMeV][NMeV][NMeV][NMeA][NMeF]-OMe)
Leishmania donovani [1]
  IC50: > 14 µM
Vero
  IC50: 41.4 µM

## C=CCCCC(=O)N(C)[C@H](C(=O)N(C)[C@H](C(=O)N(C)[C@H](C(=O)N(C)[C@@H](C)C(=O)N(C)[C@@H](Cc1ccccc1)C(=O)N(C)C)C(C)C)C(C)C)C(C)C (X2-[NMeV][NMeV][NMeV][NMeA][NMeF]-NMe2)
Leishmania donovani [1]
  IC50: 6.7 µM
Vero
  IC50: 93.1 µM
[2]
  selectivity ratio: 13.9

## C=CCCCCC(=O)N(C)[C@H](C(=O)N(C)[C@H](C(=O)N(C)[C@H](C(=O)N(C)[C@@H](C)C(=O)N(C)[C@@H](Cc1ccccc1)C(=O)N(C)C)C(C)C)C(C)C)C(C)C (X4-[NMeV][NMeV][NMeV][NMeA][NMeF]-NMe2)
Leishmania donovani [1]
  IC50: 2.7 µM
Vero
  IC50: 13.8 µM
[2]
  selectivity ratio: 8.8

## C=CCCCCC(=O)N(C)[C@H](C(=O)N(C)[C@H](C(=O)N(C)[C@H](C(=O)N(C)[C@@H](C)C(=O)N(C)[C@@H](Cc1ccccc1)C(=O)O)C(C)C)C(C)C)C(C)C (X4-[NMeV][NMeV][NMeV][NMeA][NMeF]-OH)
Leishmania donovani [1]
  IC50: > 14 µM
Vero
  IC50: > 70 µM

## C=CCCCCC(=O)N(C)[C@H](C(=O)N(C)[C@H](C(=O)N(C)[C@H](C(=O)N(C)[C@@H](C)C(=O)N(C)[C@@H](Cc1ccccc1)C(=O)OC)C(C)C)C(C)C)C(C)C (X4-[NMeV][NMeV][NMeV][NMeA][NMeF]-OMe)
Leishmania donovani [1]
  IC50: > 14 µM
Vero
  IC50: 24.7 µM

## C#CCCCCC(C)CC(C)C(=O)N(C)[C@@H](Cc1ccccc1)C(=O)N[C@@H](C)C(=O)N(C)[C@@H](C)C(=O)N(C)[C@@H](Cc1ccc(OC)cc1)C(N)=O (stereo not given in full) (X5-[NMeF]A[NMeA][NMeY](Me)-NH2)
Leishmania donovani [3]
  Activity: inactive

## C#CCCCC[C@H](C)C(=O)N(C)[C@@H](Cc1ccccc1)C(=O)N[C@@H](C)C(=O)N(C)[C@@H](C)C(=O)N(C)[C@@H](Cc1ccc(OC)cc1)C(N)=O (X6-[NMeF]A[NMeA][NMeY](Me)-NH2)
Leishmania donovani [3]
  Activity: inactive

## C#CCCCC[C@H](C)C(=O)N(C)[C@H](C(=O)N(C)[C@H](C(=O)N(C)[C@H](C(=O)N(C)[C@@H](Cc1ccccc1)C(N)=O)C(C)C)C(C)C)C(C)C (X6-[NMeV][NMeV][NMeV][NMeF]-NH2)
Leishmania donovani [3]
  Activity: inactive

## C#CCCCC[C@H](C)C(=O)N(C)[C@H](C(=O)N(C)[C@H](C(=O)N(C)[C@H](C(=O)N(C)[C@H](C(N)=O)C(C)C)C(C)C)C(C)C)C(C)C (X6-[NMeV][NMeV][NMeV][NMeV]-NH2)
Leishmania donovani [3]
  Activity: inactive

## C=CCCCCCC(=O)N(C)[C@H](C(=O)N(C)[C@H](C(=O)N(C)[C@H](C(=O)N(C)[C@@H](C)C(=O)N(C)[C@@H](Cc1ccccc1)C(=O)O)C(C)C)C(C)C)C(C)C ({Oct(7)enoyl}-[NMeV][NMeV][NMeV][NMeA][NMeF]-OH)
Leishmania donovani [1]
  IC50: 4.1 µM
Vero
  IC50: 192 µM
[2]
  selectivity ratio: 46.9

## C=CCCCCCC(=O)N(C)[C@H](C(=O)N(C)[C@H](C(=O)N(C)[C@H](C(=O)N(C)[C@@H](C)C(=O)N(C)[C@@H](Cc1ccccc1)C(=O)OC)C(C)C)C(C)C)C(C)C ({Oct(7)enoyl}-[NMeV][NMeV][NMeV][NMeA][NMeF]-OMe)
Leishmania donovani [1]
  IC50: > 14 µM
Vero
  IC50: 18.8 µM

## C#CCCCCCC(=O)N(C)[C@H](C(=O)N(C)[C@H](C(=O)N(C)[C@H](C(=O)N(C)[C@@H](C)C(=O)N(C)[C@@H](Cc1ccccc1)C(=O)N(C)C)C(C)C)C(C)C)C(C)C ({Oct(7)ynoyl}-[NMeV][NMeV][NMeV][NMeA][NMeF]-NMe2)
Leishmania donovani [1]
  IC50: 5.9 µM
Vero
  IC50: 159 µM
[2]
  selectivity ratio: 27

## C#CCCCCCC(=O)N(C)[C@H](C(=O)N(C)[C@H](C(=O)N(C)[C@H](C(=O)N(C)[C@@H](C)C(=O)N(C)[C@@H](Cc1ccccc1)C(=O)O)C(C)C)C(C)C)C(C)C ({Oct(7)ynoyl}-[NMeV][NMeV][NMeV][NMeA][NMeF]-OH)
Leishmania donovani [1]
  IC50: > 14 µM
Vero
  IC50: > 68.9 µM

## C#CCCCCCC(=O)N(C)[C@H](C(=O)N(C)[C@H](C(=O)N(C)[C@H](C(=O)N(C)[C@@H](C)C(=O)N(C)[C@@H](Cc1ccccc1)C(=O)OC)C(C)C)C(C)C)C(C)C ({Oct(7)ynoyl}-[NMeV][NMeV][NMeV][NMeA][NMeF]-OMe)
Leishmania donovani [1]
  IC50: > 14 µM
Vero
  IC50: 27 µM

## CC(=O)CCCC[C@@H](C)C(=O)N(C)[C@H](C(=O)N(C)[C@H](C(=O)N[C@H](C(=O)N(C)[C@@H](C)C(=O)N(C)[C@@H](Cc1ccccc1)C(N)=O)C(C)C)C(C)C)C(C)C [ALMIRAMIDE A] (X1-[NMeV][NMeV]V[NMeA][NMeF]-NH2)
Leishmania donovani [1]
  IC50: > 13.5 µM
Trypanosoma cruzi [4]
  Activity: inactive
Vero
  IC50: 113 µM
Plasmodium falciparum
  Activity: inactive

## C#CCCCC[C@@H](C)C(=O)N(C)[C@H](C(=O)N(C)[C@H](C(=O)N[C@H](C(=O)N(C)[C@@H](C)C(=O)N(C)[C@@H](Cc1ccccc1)C(N)=O)C(C)C)C(C)C)C(C)C [ALMIRAMIDE B] ({Oct7ynoyl(2R-Me)}-[NMeV][NMeV]V[NMeA][NMeF]-NH2)
Leishmania donovani [1]
  IC50: 2.4 µM
Trypanosoma cruzi [4]
  Activity: inactive
Vero
  IC50: 52.3 µM
Plasmodium falciparum
  Activity: inactive
[2]
  selectivity ratio: 21.8

## C=CCCCC[C@@H](C)C(=O)N(C)[C@H](C(=O)N(C)[C@H](C(=O)N[C@H](C(=O)N(C)[C@@H](C)C(=O)N(C)[C@@H](Cc1ccccc1)C(N)=O)C(C)C)C(C)C)C(C)C [ALMIRAMIDE C] ({Octanoyl(2R-Me,7,8-dehydro)}-[NMeV][NMeV]V[NMeA][NMeF]-NH2)
Leishmania donovani [1]
  IC50: 1.9 µM
Trypanosoma cruzi [4]
  Activity: inactive
Vero
  IC50: 33.1 µM
Plasmodium falciparum
  Activity: inactive
[2]
  selectivity ratio: 17.4

## C[C@@H]1[C@H](O)[C@@H](C)/C=C/C=C/C=C/C=C/C=C/C=C/C=C/[C@H](O[C@@H]2O[C@H](C)[C@@H](O)[C@H](N)[C@@H]2O)C[C@@H]2O[C@](O)(C[C@@H](O)C[C@@H](O)[C@H](O)CC[C@@H](O)C[C@@H](O)CC(=O)O[C@H]1C)C[C@H](O)[C@H]2C(=O)O [AMPHOTERICIN B]
Leishmania donovani [1]
  IC50: 0.08 µg/mL

## CCCCCCCCCCCCCCCCOP(=O)([O-])OCC[N+](C)(C)C [MILTEFOSINE]
Leishmania donovani [1]
  IC50: 0.5 µM

## C#CCCCC[C@@H](C)C(=O)N(C)[C@H](C(=O)N(C)[C@H](C(=O)N(C)[C@H](C(=O)N(C)[C@@H](C)C(=O)N(C)[C@@H](Cc1ccccc1)C(N)=O)C(C)C)C(C)C)C(C)C [MONOMETHYLALMIRAMIDE B] ({Oct7ynoyl(2R-Me)}-[NMeV][NMeV][NMeV][NMeA][NMeF]-NH2)
Leishmania donovani [1]
  IC50: 1.6 µM

## CC1CS(=O)(=O)CCN1/N=C/c1ccc([N+](=O)[O-])o1 (stereo not given) [NIFURTIMOX]
Trypanosoma cruzi [5]
  IC50: 3 µg/mL (≈ 10.4 µM)

## C#CCCCC[C@@H](C)C(=O)N(C)[C@H](C(=O)N(C)[C@H](C(=O)N(C)[C@H](C(=O)N(C)[C@@H](C)C(=O)N(C)[C@@H](Cc1ccccc1)C(=O)N(C)C)C(C)C)C(C)C)C(C)C [PERMETHYLALMIRAMIDE B] ({Oct7ynoyl(2R-Me)}-[NMeV][NMeV][NMeV][NMeA][NMeF]-NMe2)
Leishmania donovani [1]
  IC50: 2.3 µM

## CCCCCC[C@@H](C)C(=O)N(C)[C@H](C(=O)N(C)[C@H](C(=O)N[C@H](C(=O)N(C)[C@@H](C)C(=O)N(C)[C@@H](Cc1ccccc1)C(N)=O)C(C)C)C(C)C)C(C)C [TETRAHYDROALMIRAMIDE B] (X3-[NMeV][NMeV]V[NMeA][NMeF]-NH2)
Leishmania donovani [6]
  Activity: inactive
Leishmania donovani [1]
  IC50: > 13.7 µM

From ChEMBL document CHEMBL1157819, “Almiramides A-C: discovery and development of a new class of leishmaniasis lead compounds” (J Med Chem, 2010)
